Assay results published in ChEMBL document CHEMBL3616446, “Structure activity optimization of 6H-pyrrolo[2,3-e][1,2,4]triazolo[4,3-a]pyrazines as Jak1 kinase inhibitors” (Bioorg Med Chem Lett, 2015).

Key:
UT7 = experiment: Selectivity ratio for inhibition of JAK2 in human UT7 cells to inhibition of JAK1 in human TF1 cells; format: cell-based
Procedure, shortened: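 Cell-based pSTAT read-outs. Jak1: IL-6-stimulated pSTAT3 in TF-1 cells. Jak2: Epo-stimulated pSTAT5 in UT-7 cells. Full-length endogenous Jak at cellular ATP levels. Run in 96-well format, some in 384-well. Ratio = Jak2 cellular value / Jak1 cellular value.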

[1] = Metabolic stability in human microsomes assessed as compound remaining at 1 uM measured at 25 mins; format: ADME, Microsome; details: read-out: Stability
Procedure, shortened: (§1)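 Microsomes at 0.25 mg protein with 1 mM NADPH and 1 µM compound, incubated 25 min at 37 °C; % parent remaining at 25 min. Rat: pooled male SD microsomes. Human: pooled male/female microsomes.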

[2] = Metabolic stability in Sprague-Dawley rat microsomes assessed as compound remaining at 1 uM measured at 25 mins; format: ADME, Microsome; details: read-out: Stability; procedure, shortened: as §1
[3] = AUC (0 to infinity) in Sprague-Dawley rat at 10 mg/kg, po; format: ADME, organism-based; parameters: dose 10 mg/kg, time infinity, route oral; details: in vivo
[4] = Plasma clearance in Sprague-Dawley rat at 5 mg/kg, iv; format: ADME, organism-based
[5] = Cmax in Sprague-Dawley rat at 10 mg/kg, po; format: ADME, organism-based; parameters: dose 10 mg/kg, route oral; details: in vivo
Rattus norvegicus = experiment: Antiinflammatory activity in Lewis rat assessed as inhibition of concanavalin A-induced IFNgamma production administered 30 mins prior to concanavalin A challenge measured at 4 hrs by ELISA; format: functional; parameters: concentration or dose not given beside the values
[6] = Oral bioavailability in Sprague-Dawley rat at 10 mg/kg; format: ADME, organism-based; details: in vivo

O=S(=O)(N[C@H]1CC[C@@H](c2nnc3cnc4[nH]ccc4n23)C1)C1CCCCC1 showed a Selectivity ratio (UT7) of over 75.

With O=S(=O)(N[C@H]1CC[C@@H](c2nnc3cnc4[nH]ccc4n23)C1)C1CCCC1 the remaining at 25 min, 1 µM [1] was 90%, the Selectivity ratio (UT7) was 100 and the remaining at 25 min, 1 µM [2] was 68%.

Compound O=S(=O)(N[C@H]1CC[C@H](c2nnc3cnc4[nH]ccc4n32)CC1)C1CC1 has a Selectivity ratio (UT7) of over 20.

Work on CCCS(=O)(=O)N[C@H]1CC[C@@H](c2nnc3cnc4[nH]ccc4n23)C1 yielded a Selectivity ratio (UT7) of over 20.

Compound CCS(=O)(=O)N[C@H]1CC[C@@H](c2nnc3cnc4[nH]ccc4n23)C1 has a Selectivity ratio (UT7) of 101 and a remaining at 25 min, 1 µM [2] of 100%.

With O=S(=O)(N[C@]12CC[C@](c3nnc4cnc5[nH]ccc5n43)(CC1)CC2)C1CC1 the AUC(0-inf) [3] was 410 ng·h/mL, the clearance [4] was 51.7 mL/min/kg and the Cmax [5] was 60 ng/mL. For the same compound, the “inhibition (INH)” value (Rattus norvegicus) was 31%, the bioavailability [6] was 13% and the Selectivity ratio (UT7) was 225.

With O=S(=O)(N[C@H]1CC[C@@H](c2nnc3cnc4[nH]ccc4n23)C1)C1CCC1 the AUC(0-inf) [3] was 860 ng·h/mL, the clearance [4] was 41.7 mL/min/kg and the Cmax [5] was 310 ng/mL. For the same compound, the remaining at 25 min, 1 µM [1] was 85%, the “inhibition (INH)” value (Rattus norvegicus) was 40% and the bioavailability [6] was 32%. For the same compound, the Selectivity ratio (UT7) was 227 and the remaining at 25 min, 1 µM [2] was 80%.

For O=S(=O)(N[C@H]1CCC[C@@H](c2nnc3cnc4[nH]ccc4n23)C1)C1CC1 (racemic), the AUC(0-inf) [3] was 50 ng·h/mL, the Cmax [5] was 10 ng/mL and the “inhibition (INH)” value (Rattus norvegicus) was 0%. For the same compound, the Selectivity ratio (UT7) was 9.

Work on O=S(=O)(N[C@H]1CC[C@@H](c2nnc3cnc4[nH]ccc4n23)C1)c1cccc(Cl)c1 yielded a remaining at 25 min, 1 µM [1] of 8%, a Selectivity ratio (UT7) of 54 and a remaining at 25 min, 1 µM [2] of 6%.

With O=S(=O)(N[C@@H]1CCC[C@@H](c2nnc3cnc4[nH]ccc4n23)C1)C1CC1 (racemic) the Selectivity ratio (UT7) was over 10.

Work on COc1ccc(S(=O)(=O)N[C@H]2CC[C@@H](c3nnc4cnc5[nH]ccc5n34)C2)cc1 yielded a remaining at 25 min, 1 µM [1] of 35%, a Selectivity ratio (UT7) of 26 and a remaining at 25 min, 1 µM [2] of 61%.

O=S(=O)(N[C@H]1CC[C@@H](c2nnc3cnc4[nH]ccc4n23)C1)c1ccccc1 gave a remaining at 25 min, 1 µM [1] of 42%, a Selectivity ratio (UT7) of 34 and a remaining at 25 min, 1 µM [2] of 31%.

c1cc2c(ncc3nnc(C4CCCCC4)n32)[nH]1 gave an AUC(0-inf) [3] of 280 ng·h/mL and a Cmax [5] of 170 ng/mL.

Work on CS(=O)(=O)N[C@H]1CC[C@@H](c2nnc3cnc4[nH]ccc4n23)C1 yielded a Selectivity ratio (UT7) of 34.

O=S(=O)(N[C@H]1CC[C@@H](c2nnc3cnc4[nH]ccc4n23)C1)C1CC1 gave an AUC(0-inf) [3] of 1100 ng·h/mL, a clearance [4] of 48.3 mL/min/kg and a Cmax [5] of 230 ng/mL. The remaining at 25 min, 1 µM [1] was 100%, the “inhibition (INH)” value (Rattus norvegicus) was 55% and the bioavailability [6] was 29%. For the same compound, the Selectivity ratio (UT7) was 17 and the remaining at 25 min, 1 µM [2] was 98%.
